This passage reports Kd and stoichiometry N results from publication PMC5558615 (ChemMedChem, 2015).

Changes are numbered by the printed parent chain.

In assay [1] the target is T1, saposin B (sapB) (Homo sapiens, UniProt P07602, E263A).
T1 sequence (P07602 195-273 E263A): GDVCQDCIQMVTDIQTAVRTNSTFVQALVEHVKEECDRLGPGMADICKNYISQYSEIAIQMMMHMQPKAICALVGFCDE
Kind of assay: ITC, two sets of independent sites fit. In kind it is binding. (In general: In ITC the heat of successive injections is recorded.)

Assay [2] has as its target T2, saposin B (sapB) (Homo sapiens, UniProt P07602).
T2 sequence (P07602 195-273): T1 sequence (P07602 195-273 E263A) with A69E
The experiment in a line: ITC, two sets of independent sites fit. In kind it is binding. Summed up: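 Ligand-into-buffer control titrations were used in the analysis. Integrated heats were plotted against the ligand/sapB dimer molar ratio and fitted to two independent site sets. Strong-site parameters were reported; for the weak set, only n2·K2·ΔH2.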

Assay [3] deals with saposin B. The experiment in a line: crystal structure.

Usually Kd stands for the equilibrium constant for the complex coming apart. Read a low Kd as higher affinity. `CCN(CC)CCC[C@@H](C)Nc1ccnc2cc(Cl)ccc12` [chloroquine]: the figures for the Kd in assay [1] and in assay [2] were 23.1 µM and 31.8 µM, respectively.
As a reminder, the stoichiometry N is a count of units in the complex or per binding partner. saposin B (natural protein) showed a stoichiometry N in assay [3] of 2.
